The list is not random: actives were taken first. Their share in the collection is about 3.7%.
KCNQ1 inh = human KCNQ1 channel inhibition; P51787; CHO-K1 KCNQ1, FluxOR thallium flux fluorescence; stronger effect = higher value; B-score at 10 µM; 1.3% of 310,000 active; AID 2642;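 active means compounds whose thallium flux B-score, printed positive for inhibition, exceeds three library SD while starting fluorescence stays within three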;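 further: channel opened by potassium depolarization with thallium stimulus after 20 min compound exposure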
Kir21 inh = Kir2.1 (mouse) channel inhibition. P35561. HEK293-Kir2.1, FluxOR thallium flux fluorescence; stronger effect = lower value. B-score at 10 µM. 0.85% of 310,000 active;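 active means fluorescence ratio B-score at or below minus 3 SD of library scores, with starting-brightness B-score within 2 SD, cut at about -4.2 in these data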;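 further: channel flux triggered by added potassium and thallium sulfate stimulus; B-score of peak minus minimum fluorescence over baseline after thallium stimulus; more negative B-score means stronger Kir2.1 block with less thallium influx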
KCNQ1 act = potentiators or activators of human KCNQ1 potassium channel. P51787. CHO-K1 KCNQ1, thallium flux FluxOR fluorescence; stronger effect = higher value. B-score at 10 µM. 0.35% of 310,000 active;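 active means fluorescence ratio B-score, a plate-corrected score, at least three library SD, with initial intensity B-score within 5 SD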
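Schedule – 37 °C overnight plating, 90-min dark dye load, 20-min compound pretreatment · System – stable KCNQ1 CHO-K1 line · Probe or stimulus – thallium- and potassium-containing depolarizing buffer · Measured by – kinetic FluxOR fluorescence, 10 s baseline plus 110 s post-stimulus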
hERG protect = compounds protecting human hERG from proarrhythmic drug block | CHO-hERG, FluxOR thallium flux, dofetilide IC70 present | AID 1511 | 0.51% of 310,000 active | activation (rescue from dofetilide block), less the hit threshold, % at 10 µM | Q12809;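 active means activation above the mean of controls blocked by dofetilide plus 5 SD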;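 further: thallium influx through hERG after potassium depolarization seen as dye fluorescence rise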
KCNK9 block = inhibitors of human KCNK9 two-pore domain potassium channel; HEK293 KCNK9, FluxOR thallium flux fluorescence; stronger effect = lower value; AID 488922; Q9NPC2; B-score at 10 µM; 1.2% of 310,000 active;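 active means ratio B-score over 3 SD below the library mean, with starting fluorescence within 5 SD of its mean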;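 further: negative B-score means less thallium flux so channel inhibition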
KCNK3 block = human KCNK3 channel inhibition, primary screen; O14649; CHO-KCNK3 thallium flux, FluxOR fluorescence; stronger effect = lower value; B-score at 10 µM; 0.84% of 340,000 active;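 active means B-score under library mean minus 4 SD, starting fluorescence ratio at most library mean plus 5 SD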;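 further: more negative B-score means stronger inhibition of thallium flux through KCNK3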
The depositor's hits bear a star; i = inactive; . = not tested or not shown; ! = not confirmed by another sample.

SMILES | KCNQ1 inh | Kir21 inh | KCNQ1 act | hERG protect | KCNK9 block | KCNK3 block
Cc1ccc(C)c(S(=O)(=O)Nc2ccc(C(=O)N3CCCCC3)cc2)c1 | i | -0.01 | i | -8 | i | i
CCOC(=O)c1c(CSc2ccc(C)cc2)n(C)c2cc(Br)c(O)c(CN(C)C)c12 | i | -1.6 | i | -28 | i | i
CCNC(=O)COC(=O)c1cc(S(=O)(=O)N2CCCc3ccccc32)ccc1Cl | i | -4.4* | i | -8 | i | i
Nc1cccc(N2C(=O)c3cccc4c(N)ccc(c34)C2=O)c1 | 11* | -8 | i | -20 | i | i
Cc1cc(C)n(-c2nnc(C)n2/N=C/c2ccccc2OCc2ccccc2Cl)n1 | i | -0.59 | i | -20 | -7.1* | i
CCCCn1c(N)c(C(=S)NC(=O)CC(C)(C)C)c(=O)n(C)c1=O | i | 0 | 18* | 25* | i | i
COc1cc(NC(=S)NCCC(c2ccccc2)c2ccccc2)c(OC)cc1Cl | i | -0.16 | i | -10 | i | i
COc1ccc(N=C2S/C(=C\c3ccc(Cl)c([N+](=O)[O-])c3)C(=O)N2CCN(C)C)cc1 | 10* | 0.21 | i | -35 | i | i
N=c1n(CCN2CCCCC2)c2ccccc2n1CC(=O)c1ccc(Cl)c(Cl)c1 | i | -4.8* | i | -25 | i | i
Cc1cccc(C(=O)N2c3ccccc3C(=O)OC2c2ccc3c(c2)OCO3)c1 (configuration not stated) | i | -0.06 | i | -6 | i | i
O=C(/C=C/c1cccc(F)c1)NC1CCN(Cc2ccccc2)CC1 | i | -4.7* | i | -11 | i | i
OCCNCCCOc1ccc(Cl)cc1Br | i | -1.6 | i | -15 | i | i
Cc1ccc(-c2nnc(SCC(=O)Nc3ccccc3N3CCOCC3)o2)cc1 | i | 0.16 | i | -16 | i | i
CN1CCN(C(c2cccc(Cl)c2)c2ccccc2Cl)CC1 (configuration not stated) | i | -4.4* | i | -16 | i | i
CN1CCN(c2ccc(S(=O)(=O)N3CCOCC3)cc2NC(=O)Cc2ccccc2F)CC1 | . | . | . | . | . | i
CCc1nc(SCC(=O)N2c3ccccc3CC2C)c2c(C)c(C)sc2n1 (configuration not stated) | 6* | 0.97 | i | -13 | i | i
COc1ncnc(-c2ccccc2)c1-c1ccccc1 | i | -1.7 | i | -10 | i | i
CN1CCC(Oc2ccccc2Sc2ccc(C(F)(F)F)cc2)CC1 | i | -11* | i | -16 | i | i
COc1cc(C2Nc3ccccc3C(=O)N2c2ccccc2)ccc1O (configuration not stated) | i | 0.61 | i | -3 | i | i
O=C(Cc1ccsc1)N1CCc2c([nH]c3ccccc23)C1c1ccccn1 (configuration not stated) | i | -1.3 | i | -7 | i | i
CC(=O)c1ccc(-c2nnc(CCC(=O)N(C)Cc3cccc4cnccc34)o2)s1 | i | 0.38 | i | -14 | i | i
O=C(/C=C/c1cn(-c2ccccc2)nc1-c1cccc(Cl)c1)N1CCN(c2ccccn2)CC1 | 7* | 0.44 | i | -23 | i | i
CC(C)OCCCNC(=O)c1ccc2c(c1)S(=O)(=O)c1ccccc1C2=O | i | 0.99 | i | -13 | i | i
Oc1ccc2ccccc2c1-c1sc(Nc2ccccc2)n[n+]1-c1ccc(F)cc1 | 9* | -0.32 | i | -22 | i | i
Cc1ccc(S(=O)(=O)N2CCOCC2)cc1C(=O)NCCCn1ccnc1 | i | -2.1 | i | 4.7* | i | i
SMILES | KCNQ1 inh | Kir21 inh | KCNQ1 act | hERG protect | KCNK9 block | KCNK3 block
COc1ccc(N/N=C(/C(C)=O)N2CCCc3ccccc32)cc1 | i | 0.98 | i | -2 | i | i
CN(C)CCCNC(=O)C[C@H]1C[C@H](C(=O)N2CCCCC2)[C@@]2(C)c3[nH]c4cc(CCC(=O)N(C)C)ccc4c3CCN2C1=O | . | . | . | . | . | i
O=C1c2[nH]nc(-c3ccccc3O)c2C(c2cccc(Cl)c2)N1Cc1ccco1 (configuration not stated) | i | 1.9 | i | -17 | i | i
O=C1Cc2ccccc2Sc2cc(OCCCN3CCCCC3)ccc21 | i | -8.7* | i | -12 | i | i
Cc1ccc(S(=O)(=O)Nc2ncnc3sc(C)c(C)c23)cc1 | . | . | . | . | . | i
NC(=O)Nc1ccc(C(=O)OCC(=O)Nc2ccc([N+](=O)[O-])cc2C(F)(F)F)cc1 | i | 0.41 | i | -8 | i | i
O=C(NCc1cccc(Cl)c1)c1cccnc1 | i | 1 | i | -10 | i | i
CCn1c(CSc2nnc(-c3ccoc3C)n2C)nc2cc(S(=O)(=O)N(C)C)ccc21 | i | 0.11 | i | 32* | i | i
CCOC(=O)C1=C(Nc2ccccc2)CC(C)(O)C(C(=O)OCC)C1c1ccc(Cl)cc1 (configuration not stated) | . | . | . | . | . | -9.9*!
O=C(c1cnccn1)N1CCCC(N2CCN(c3cccc(Cl)c3)CC2)C1 (configuration not stated) | i | -1.1 | i | -7 | i | i
Cc1ccccc1OCC(=O)Nc1cccc(C(=O)O)c1 | i | 1.5 | i | 5.5* | i | i
CC1CCCN(C(=O)C2CCCN(S(=O)(=O)c3cccc4nsnc34)C2)C1 (configuration not stated) | i | -0.31 | i | -7 | i | i
O=C1/C(=C\c2ccc(Br)o2)Cc2ccccc21 | i | -0.61 | i | -5 | -9.9* | i
O=C(Nc1ccccc1OC(F)F)c1ccc(S(=O)(=O)N2CCCC2)cc1 | . | . | . | . | . | i
CCOc1ccc2oc(C(=O)Nc3cc(C)ccn3)c(C)c2c1 | i | 0.87 | i | -12 | i | i
N/C(=N\O)c1ccccc1N1CCCCC1 | i | -0.64 | i | -15 | i | i
CC(Cc1ccccc1)NC(=O)CC(c1ccccc1)c1ccccc1O (configuration not stated) | i | -1.1 | i | -4 | i | i
C=C[C@]1(C)C=C2CCC3[C@](C)(CCC[C@@]3(C)C(=O)O)C2CC1 (some centres not stated) | i | 1.4 | 9* | 0 | i | i
COc1ccc(C(=O)NNC(=O)c2ccc(S(=O)(=O)N3CC(C)OC(C)C3)cc2)cc1 (configuration not stated) | 7* | 1.2 | i | -7 | i | i
CN1C(=O)/C(=C\c2ccc(N(C)C)cc2)OC1=S | 11* | -0.96 | i | -17 | i | i
C=CCn1c(=S)[nH]c2scc(-c3ccc(C)o3)c2c1=O | i | 0.81 | 99* | 64* | i | i

Source: PubChem
